Data taken from PMC5962930 (ACS Chemical Biology, 2018).

Columns and labels:
[1] = test system: Aplysia feeding network; assay: Feeding network; type: cell-based; settings: intact buccal and cerebral ganglia; peptide perfusion vs control
Procedure, shortened: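 Intact buccal plus cerebral ganglia were recorded intra- and extracellularly during peptide perfusion. A peptide scored active when perfusion gave statistically higher circuit activity than control without peptide. Means were compared by repeated-measures one-way ANOVA, assuming sphericity, with Bonferroni post test.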

[2] = molecular target: T1, apALNR (Aplysia californica, UniProt A0ABM0K1K5); type: cell-based
T1 sequence (A0ABM0K1K5 1-578): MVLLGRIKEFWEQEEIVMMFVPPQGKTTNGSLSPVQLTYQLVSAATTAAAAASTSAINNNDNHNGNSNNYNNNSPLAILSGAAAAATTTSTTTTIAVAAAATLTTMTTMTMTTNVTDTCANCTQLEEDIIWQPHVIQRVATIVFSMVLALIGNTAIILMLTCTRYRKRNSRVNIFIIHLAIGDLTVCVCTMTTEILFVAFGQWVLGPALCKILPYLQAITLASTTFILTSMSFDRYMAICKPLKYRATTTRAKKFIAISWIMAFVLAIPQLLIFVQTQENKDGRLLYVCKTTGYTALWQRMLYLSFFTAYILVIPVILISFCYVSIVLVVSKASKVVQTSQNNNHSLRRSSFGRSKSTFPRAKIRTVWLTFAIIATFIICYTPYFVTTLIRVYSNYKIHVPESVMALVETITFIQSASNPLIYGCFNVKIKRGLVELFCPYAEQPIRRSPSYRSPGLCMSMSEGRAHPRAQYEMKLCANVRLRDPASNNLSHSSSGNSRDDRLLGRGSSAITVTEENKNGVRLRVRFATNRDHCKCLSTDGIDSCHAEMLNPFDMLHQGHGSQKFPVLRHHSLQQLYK

Substance: H-SYADSKDEESNAALSDFAED-OH
- feeding network (electrophys.) [1]: not active
- EC50 [2]: > 50 µM
